The assay addresses T1, Interleukin-1 receptor type 1 (Mus musculus) (UniProt P13504).
T1 sequence (whole entry): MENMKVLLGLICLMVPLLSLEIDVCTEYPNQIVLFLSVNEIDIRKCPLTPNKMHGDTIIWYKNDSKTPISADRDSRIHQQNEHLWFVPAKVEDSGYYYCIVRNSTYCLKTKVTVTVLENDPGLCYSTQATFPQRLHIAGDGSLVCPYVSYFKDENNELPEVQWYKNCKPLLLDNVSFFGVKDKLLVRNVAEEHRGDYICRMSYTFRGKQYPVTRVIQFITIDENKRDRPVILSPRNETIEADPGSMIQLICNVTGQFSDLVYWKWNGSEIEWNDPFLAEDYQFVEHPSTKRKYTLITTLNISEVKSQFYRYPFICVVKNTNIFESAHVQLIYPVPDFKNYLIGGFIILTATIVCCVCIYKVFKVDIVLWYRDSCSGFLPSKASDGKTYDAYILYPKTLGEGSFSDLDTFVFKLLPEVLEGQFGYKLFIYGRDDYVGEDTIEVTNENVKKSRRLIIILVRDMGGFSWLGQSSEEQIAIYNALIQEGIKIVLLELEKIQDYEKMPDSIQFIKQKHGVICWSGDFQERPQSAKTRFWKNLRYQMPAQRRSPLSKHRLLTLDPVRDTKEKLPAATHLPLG
As to the kind of experiment: Inhibition of MyD88 recruitment to IL-1R in C57BL/6 mouse BMDM cells assessed as inhibition of IL-1-induced IkappaBalpha degradation up to 90 mins by Western blot analysis. Type of assay: cell-based. The essentials: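 Bone marrow macrophages from C57BL/6 mice, grown in 70% growth medium (DMEM, 10% FBS) plus 30% L929-conditioned medium and given fresh medium 12-14 h before stimulation. Stimuli: IL-1 40 ng/ml, HKSA ~10^8 cfu/ml, pI:pC 50 μg/ml or CpG 10 μg/ml, ± compound at 10 μM (final) added from a 200x DMSO stock. IκBα and p38 profiled by immunoblot. Three independent experiments, quantitated and normalized.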
(In general: A western blot detects proteins with antibodies after separation by electrophoresis.)

The results in this text go back to ChEMBL document CHEMBL2203171, “The use of small molecule probes to study spatially separated stimulus-induced signaling pathways” (Bioorg Med Chem Lett, 2012).

Calls of active or inactive are those of the source. No cut-off for these calls is given here.

For `O=C(CCCCCN1C(=O)C=CC1=O)Oc1ccc2cc(C(C(=O)NCc3ccccc3)N(C(=O)Cc3ccc4c(c3)OCO4)C3CC3)ccc2c1` (stereo unspecified), the inhibition result was “Active”.
